ChEMBL document CHEMBL1667822, “Selective antagonists of mouse trace amine-associated receptor 1 (mTAAR1): discovery of EPPTB (RO5212773)” (Bioorg Med Chem Lett, 2011)

Experiments:
[1] = target: Melatonin receptor type 1A (Homo sapiens) (UniProt P48039); assay: Displacement of [125I]2-iodomelatonin from human recombinant MT1 receptor expressed in CHO cells; format: cell-based; conditions: concentration not given here
[2] = target: T1, Trace amine-associated receptor 1 (Rattus norvegicus, UniProt Q923Y9); assay: Antagonist activity at rat TAAR1 assessed as reversal of endogenous beta-PEA effect; format: functional
How it was run: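 cAMP functional assay in vitro measuring reversal of the effect of endogenous agonist beta-PEA; 100% antagonistic efficacy defined as 0% min% stimulation. Residual stimulation by beta-PEA recorded at the maximum test-compound concentration. Values are the average of at least two independent experiments; duplicates typically within a twofold margin.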

[3] = Half life in mouse at 2.5 mg/kg, iv; format: ADME, organism-based; parameters: dose 2.5 mg/kg, route intravenous; conditions: in vivo
How it was run: (§1)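 Single-dose pharmacokinetics in mice comparing parenteral routes: intravenous at 2.5 mg/kg and intraperitoneal at 5 mg/kg. Plasma concentrations were followed over time. Bioavailability was derived for the ip route, and Cmax was taken from the ip plasma profile.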

[4] = target: T2, Trace amine-associated receptor 1 (Homo sapiens, UniProt Q96RJ0); assay: Inhibition of human TAAR1
T2 sequence (Q96RJ0 whole entry): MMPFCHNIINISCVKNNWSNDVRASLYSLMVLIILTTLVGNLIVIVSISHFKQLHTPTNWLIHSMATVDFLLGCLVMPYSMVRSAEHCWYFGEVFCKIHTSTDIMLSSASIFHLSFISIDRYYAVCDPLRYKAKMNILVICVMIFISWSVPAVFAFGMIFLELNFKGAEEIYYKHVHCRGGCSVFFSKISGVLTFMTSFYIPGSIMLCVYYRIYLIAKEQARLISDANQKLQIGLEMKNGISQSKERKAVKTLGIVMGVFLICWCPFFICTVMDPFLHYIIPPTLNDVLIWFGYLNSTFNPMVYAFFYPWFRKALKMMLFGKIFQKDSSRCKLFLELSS
How it was run: (§2)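 In vitro cAMP functional assay with antagonism read as reversal of the response to the endogenous agonist beta-PEA. Efficacy was scaled so that 100% equals 0% minimum stimulation. Residual beta-PEA stimulation was taken at the highest test-compound concentration. Values are means of at least two independent experiments, with duplicates typically within a twofold margin.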

[5] = target: Type-1 angiotensin II receptor (Homo sapiens) (UniProt P30556); assay: Displacement of [125I][Sar1,Ile8]-AT II from human recombinant AT1 receptor expressed in HEK293 cells; format: cell-based; conditions: concentration not given here
[6] = target: T1, Trace amine-associated receptor 1; assay: Inhibition of rat TAAR1; how it was run: as §2
[7] = species: Rattus norvegicus; assay: Displacement of [3H]batrachotoxinin from sodium channel in rat cerebral cortex; format: tissue-based; conditions: concentration not given here
[8] = target: Kappa-type opioid receptor (Rattus norvegicus) (UniProt P34975); assay: Displacement of [3H]U69593 from rat recombinant kappa opioid receptor expressed in CHO cells; format: cell-based; conditions: concentration not given here
[9] = target: Histamine H1 receptor (Homo sapiens) (UniProt P35367); assay: Displacement of [3H]pyrilamine from human recombinant histamine H1 receptor expressed in HEK293 cells; format: cell-based; conditions: concentration not given here
[10] = target: monoamine oxidase-A (MAO-A) (Rattus norvegicus, UniProt P21396); assay: Inhibition of rat monoamine oxidase-A at 10 uM
[11] = target: Sodium-dependent dopamine transporter (Homo sapiens) (UniProt Q01959); assay: Inhibition of human dopamine transporter at 10 uM
[12] = Clearance in mouse at 2.5 mg/kg, iv; format: ADME, organism-based; parameters: dose 2.5 mg/kg, route intravenous; conditions: in vivo; how it was run: as §1
[13] = Ratio of drug level in brain to plasma in mouse at 5 mg/kg, ip; format: ADME, organism-based; parameters: dose 5 mg/kg, route intraperitoneal; conditions: read-out: BPR
How it was run: (§3)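 Single-dose pharmacokinetics in mice with parenteral dosing, either 2.5 mg/kg iv or 5 mg/kg ip. Drug levels were measured in plasma, with brain exposure taken as the brain/plasma concentration ratio.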

[14] = target: Muscarinic acetylcholine receptor M1 (Homo sapiens) (UniProt P11229); assay: Displacement of [3H]pirenzepine from human recombinant muscarinic M1 receptor expressed in CHO cells; format: cell-based; conditions: concentration not given here
[15] = target: Trace amine-associated receptor 1 (Mus musculus, UniProt Q923Y8); assay: Inhibition of mouse TAAR1
[16] = target: Melanocortin receptor 4 (Homo sapiens) (UniProt P32245); assay: Displacement of [125I]NDP-a-MSH from human recombinant MC4 receptor expressed in CHO cells; format: cell-based; conditions: concentration not given here
[17] = target: 5-hydroxytryptamine receptor 6 (Homo sapiens) (UniProt P50406); assay: Displacement of [3H]LSD from human recombinant 5HT6 receptor expressed in CHO cells; format: cell-based; conditions: concentration not given here
[18] = target: Trace amine-associated receptor 1 (Mus musculus) (UniProt Q923Y8); assay: Antagonist activity at mouse TAAR1 assessed as residual stimulation by in vitro cAMP functional assay relative to control; parameters: concentration or dose not given beside the values
How it was run: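 Mouse TAAR1 in vitro cAMP functional assay using the endogenous agonist β-PEA. The read-out is the residual β-PEA stimulation remaining at the maximum test-compound concentration. Values are averages of at least two independent experiments.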

[19] = species: Rattus norvegicus; assay: Inhibition of rat ca2+ channel verapamil site at 10 uM
[20] = target: Small conductance calcium-activated potassium channel protein 1 (Rattus norvegicus) (UniProt P70606); assay: Displacement of [125I]apamin from SK+Ca channel in rat cerebral cortex; format: tissue-based; conditions: concentration not given here
[21] = target: Adenosine receptor A3 (Homo sapiens) (UniProt P0DMS8); assay: Displacement of [3H]AB-MECA from human recombinant A3 receptor expressed in HEK293 cells; format: cell-based; conditions: concentration not given here
[22] = species: Rattus norvegicus; assay: Displacement of [125I]a-dendrotoxin from K+V channel in rat cerebral cortex; format: tissue-based; conditions: concentration not given here
[23] = target: Adenosine receptor A2a (Homo sapiens) (UniProt P29274); assay: Displacement of [3H]CGS21680 from human recombinant A2A receptor expressed in HEK293 cells; format: cell-based; conditions: concentration not given here
[24] = Intrinsic clearance in mouse liver microsomes measured per mg of protein; format: ADME, Microsome
How it was run: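 Intrinsic clearance from in vitro incubation of compound with mouse liver microsomes, expressed per mg microsomal protein.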

[25] = target: Neuropeptide Y receptor type 2 (Homo sapiens) (UniProt P49146); assay: Displacement of [125I]peptide YY from human recombinant Y2 receptor expressed in KAN-TS cells; format: cell-based; conditions: concentration not given here
[26] = target: Adrenergic receptor alpha-1 (Rattus norvegicus) (UniProt P15823+P23944+P43140); assay: Displacement of [3H]prazosine from alpha1 receptor in rat cerebral cortex; format: tissue-based; conditions: concentration not given here
[27] = target: Beta-1 adrenergic receptor (Homo sapiens) (UniProt P08588); assay: Displacement of [3H](-)CGP 12177 from human recombinant beta1 receptor expressed in HEK293 cells; format: cell-based; conditions: concentration not given here
[28] = target: monoamine oxidase-B (MAO-B) (Rattus norvegicus, UniProt P19643); assay: Inhibition of rat monoamine oxidase-B at 10 uM
[29] = target: Neurotensin receptor type 1 (Homo sapiens) (UniProt P30989); assay: Displacement of [125I]Tyr3-neurotensin from human recombinant NT1 receptor expressed in H recombinant CHO cells; format: cell-based; conditions: concentration not given here
[30] = target: Muscarinic acetylcholine receptor M3 (Homo sapiens) (UniProt P20309); assay: Displacement of [3H]4-DAMP from human recombinant muscarinic M3 receptor expressed in CHO cells; format: cell-based; conditions: concentration not given here
[31] = target: Cholecystokinin receptor type A (Homo sapiens) (UniProt P32238); assay: Inhibition of human cholecystokinin 1 receptor at 10 uM
[32] = Bioavailability in mouse at 5 mg/kg, ip; format: ADME, organism-based; conditions: in vivo; how it was run: as §1
[33] = Volume of distribution at steady state in mouse at 2.5 mg/kg, iv; format: ADME, organism-based; parameters: dose 2.5 mg/kg, route intravenous; conditions: in vivo, read-out: Vdss; how it was run: as §3

T1 sequence (Q923Y9 whole entry): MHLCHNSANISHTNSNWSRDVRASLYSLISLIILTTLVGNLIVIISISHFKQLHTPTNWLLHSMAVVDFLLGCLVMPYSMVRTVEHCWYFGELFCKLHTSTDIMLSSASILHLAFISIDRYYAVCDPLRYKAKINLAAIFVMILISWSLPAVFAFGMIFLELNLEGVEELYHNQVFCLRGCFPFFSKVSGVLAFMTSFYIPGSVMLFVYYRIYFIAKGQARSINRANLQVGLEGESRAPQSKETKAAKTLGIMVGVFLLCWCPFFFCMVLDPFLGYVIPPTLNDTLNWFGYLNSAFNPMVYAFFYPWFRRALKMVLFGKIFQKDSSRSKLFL
Small conductance calcium-activated potassium channel protein 1 (Rattus norvegicus), sequence (P70606 whole entry): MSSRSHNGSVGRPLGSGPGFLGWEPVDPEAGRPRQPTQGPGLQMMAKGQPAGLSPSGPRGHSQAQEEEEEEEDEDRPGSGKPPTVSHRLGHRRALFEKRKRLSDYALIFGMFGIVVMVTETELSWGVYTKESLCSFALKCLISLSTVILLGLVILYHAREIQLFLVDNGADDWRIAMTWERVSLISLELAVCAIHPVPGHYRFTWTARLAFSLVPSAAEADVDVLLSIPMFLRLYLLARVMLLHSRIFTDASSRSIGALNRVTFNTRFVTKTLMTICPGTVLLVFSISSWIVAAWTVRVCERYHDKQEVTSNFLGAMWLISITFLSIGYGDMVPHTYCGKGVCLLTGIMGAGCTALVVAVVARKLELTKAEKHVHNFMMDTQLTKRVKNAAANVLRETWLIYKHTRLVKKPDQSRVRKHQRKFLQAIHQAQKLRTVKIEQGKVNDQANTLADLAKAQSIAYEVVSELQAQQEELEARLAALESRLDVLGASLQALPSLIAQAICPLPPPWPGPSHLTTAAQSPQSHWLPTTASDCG
Trace amine-associated receptor 1 (Mus musculus, UniProt Q923Y8), sequence (Q923Y8 whole entry): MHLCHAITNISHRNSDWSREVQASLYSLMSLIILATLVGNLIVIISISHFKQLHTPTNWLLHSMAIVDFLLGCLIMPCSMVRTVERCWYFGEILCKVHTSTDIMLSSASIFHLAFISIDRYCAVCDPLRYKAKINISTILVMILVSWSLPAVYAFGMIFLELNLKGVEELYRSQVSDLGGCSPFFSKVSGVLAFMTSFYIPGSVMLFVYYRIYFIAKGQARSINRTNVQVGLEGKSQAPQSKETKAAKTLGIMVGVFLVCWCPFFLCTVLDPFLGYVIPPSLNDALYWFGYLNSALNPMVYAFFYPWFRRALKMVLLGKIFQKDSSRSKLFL
Trace amine-associated receptor 1 (Mus musculus), sequence (Q923Y8 whole entry): as above
Beta-1 adrenergic receptor (Homo sapiens), sequence (P08588 whole entry, looked up): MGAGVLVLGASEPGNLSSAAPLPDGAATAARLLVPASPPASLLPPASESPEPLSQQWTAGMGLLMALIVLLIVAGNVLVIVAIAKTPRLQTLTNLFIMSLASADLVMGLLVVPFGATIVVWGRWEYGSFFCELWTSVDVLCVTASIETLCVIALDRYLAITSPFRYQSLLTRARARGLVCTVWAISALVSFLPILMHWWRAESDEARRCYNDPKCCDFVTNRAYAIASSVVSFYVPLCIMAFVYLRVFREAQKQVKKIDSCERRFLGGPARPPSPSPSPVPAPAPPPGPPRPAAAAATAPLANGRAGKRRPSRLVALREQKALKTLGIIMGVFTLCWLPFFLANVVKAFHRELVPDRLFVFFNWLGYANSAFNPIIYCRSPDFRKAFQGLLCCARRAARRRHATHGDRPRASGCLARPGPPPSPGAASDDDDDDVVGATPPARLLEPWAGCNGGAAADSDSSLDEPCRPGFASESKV
Muscarinic acetylcholine receptor M3 (Homo sapiens), sequence (P20309 whole entry, looked up): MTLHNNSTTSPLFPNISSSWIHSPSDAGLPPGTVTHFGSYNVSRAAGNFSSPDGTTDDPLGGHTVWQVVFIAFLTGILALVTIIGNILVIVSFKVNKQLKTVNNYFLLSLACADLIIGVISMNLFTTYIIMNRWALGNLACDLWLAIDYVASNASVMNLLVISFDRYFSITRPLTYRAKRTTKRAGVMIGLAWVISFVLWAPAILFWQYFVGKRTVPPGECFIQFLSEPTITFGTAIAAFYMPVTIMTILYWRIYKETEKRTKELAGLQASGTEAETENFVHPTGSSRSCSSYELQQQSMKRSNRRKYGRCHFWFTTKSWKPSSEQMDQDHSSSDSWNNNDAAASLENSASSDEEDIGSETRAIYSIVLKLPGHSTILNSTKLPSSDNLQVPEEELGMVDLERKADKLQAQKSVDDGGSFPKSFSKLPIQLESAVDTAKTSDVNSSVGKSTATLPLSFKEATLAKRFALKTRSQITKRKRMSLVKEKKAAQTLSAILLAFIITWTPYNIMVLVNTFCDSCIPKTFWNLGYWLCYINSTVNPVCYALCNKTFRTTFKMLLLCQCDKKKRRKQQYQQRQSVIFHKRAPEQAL
5-hydroxytryptamine receptor 6 (Homo sapiens), sequence (P50406 whole entry): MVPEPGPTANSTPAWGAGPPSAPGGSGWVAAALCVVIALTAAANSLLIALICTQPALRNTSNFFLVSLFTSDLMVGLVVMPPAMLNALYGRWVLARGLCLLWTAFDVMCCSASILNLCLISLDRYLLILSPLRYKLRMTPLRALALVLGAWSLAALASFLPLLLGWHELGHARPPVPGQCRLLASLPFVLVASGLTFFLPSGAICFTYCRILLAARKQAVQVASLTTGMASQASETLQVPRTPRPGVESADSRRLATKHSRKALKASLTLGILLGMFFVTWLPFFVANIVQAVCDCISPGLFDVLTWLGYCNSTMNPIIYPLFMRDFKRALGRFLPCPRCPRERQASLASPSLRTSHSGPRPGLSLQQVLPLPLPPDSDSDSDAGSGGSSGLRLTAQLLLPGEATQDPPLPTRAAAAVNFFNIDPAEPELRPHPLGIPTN
Cholecystokinin receptor type A (Homo sapiens), sequence (P32238 whole entry): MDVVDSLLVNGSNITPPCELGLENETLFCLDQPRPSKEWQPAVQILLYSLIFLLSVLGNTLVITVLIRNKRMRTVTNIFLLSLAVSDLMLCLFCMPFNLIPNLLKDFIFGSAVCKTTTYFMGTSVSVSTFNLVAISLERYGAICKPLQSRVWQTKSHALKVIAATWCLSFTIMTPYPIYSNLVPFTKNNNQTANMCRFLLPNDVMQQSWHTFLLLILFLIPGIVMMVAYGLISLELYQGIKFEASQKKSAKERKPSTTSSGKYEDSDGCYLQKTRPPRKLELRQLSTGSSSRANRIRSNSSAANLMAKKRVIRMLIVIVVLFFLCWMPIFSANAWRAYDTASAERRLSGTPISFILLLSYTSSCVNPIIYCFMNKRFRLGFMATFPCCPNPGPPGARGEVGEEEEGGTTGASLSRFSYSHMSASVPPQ
Type-1 angiotensin II receptor (Homo sapiens), sequence (P30556 whole entry): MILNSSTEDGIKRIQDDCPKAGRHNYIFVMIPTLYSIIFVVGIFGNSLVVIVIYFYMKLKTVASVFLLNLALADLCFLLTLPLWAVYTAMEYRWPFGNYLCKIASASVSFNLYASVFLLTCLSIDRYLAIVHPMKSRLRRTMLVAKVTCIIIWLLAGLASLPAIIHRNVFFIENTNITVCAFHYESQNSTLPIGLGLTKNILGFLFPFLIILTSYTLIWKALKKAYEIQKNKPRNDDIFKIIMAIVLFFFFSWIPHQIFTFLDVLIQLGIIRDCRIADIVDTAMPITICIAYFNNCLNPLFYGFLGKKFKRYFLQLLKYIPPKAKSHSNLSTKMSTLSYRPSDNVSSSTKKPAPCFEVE
Histamine H1 receptor (Homo sapiens), sequence (P35367 whole entry): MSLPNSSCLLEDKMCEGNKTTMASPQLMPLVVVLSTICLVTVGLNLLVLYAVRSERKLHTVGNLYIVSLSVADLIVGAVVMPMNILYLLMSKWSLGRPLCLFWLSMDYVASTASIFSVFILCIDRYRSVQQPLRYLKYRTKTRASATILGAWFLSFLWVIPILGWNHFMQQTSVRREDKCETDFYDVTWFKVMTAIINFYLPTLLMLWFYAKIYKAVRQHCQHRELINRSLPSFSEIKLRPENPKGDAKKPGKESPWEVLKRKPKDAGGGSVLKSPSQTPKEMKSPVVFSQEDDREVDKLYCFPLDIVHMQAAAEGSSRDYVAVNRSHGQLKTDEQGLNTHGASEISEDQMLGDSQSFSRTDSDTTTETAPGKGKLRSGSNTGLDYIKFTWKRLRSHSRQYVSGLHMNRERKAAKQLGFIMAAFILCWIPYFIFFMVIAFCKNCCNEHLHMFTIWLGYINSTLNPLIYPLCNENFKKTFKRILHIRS
Adenosine receptor A3 (Homo sapiens), sequence (P0DMS8 whole entry): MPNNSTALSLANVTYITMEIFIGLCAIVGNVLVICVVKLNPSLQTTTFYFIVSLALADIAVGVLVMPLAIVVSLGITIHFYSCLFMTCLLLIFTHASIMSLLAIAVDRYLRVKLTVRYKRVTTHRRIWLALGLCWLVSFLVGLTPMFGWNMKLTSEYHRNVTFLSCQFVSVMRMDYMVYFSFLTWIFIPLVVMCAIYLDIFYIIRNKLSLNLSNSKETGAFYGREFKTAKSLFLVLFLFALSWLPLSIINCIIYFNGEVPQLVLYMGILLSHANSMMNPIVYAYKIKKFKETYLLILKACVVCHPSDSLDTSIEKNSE
monoamine oxidase-B (MAO-B), sequence (P19643 whole entry): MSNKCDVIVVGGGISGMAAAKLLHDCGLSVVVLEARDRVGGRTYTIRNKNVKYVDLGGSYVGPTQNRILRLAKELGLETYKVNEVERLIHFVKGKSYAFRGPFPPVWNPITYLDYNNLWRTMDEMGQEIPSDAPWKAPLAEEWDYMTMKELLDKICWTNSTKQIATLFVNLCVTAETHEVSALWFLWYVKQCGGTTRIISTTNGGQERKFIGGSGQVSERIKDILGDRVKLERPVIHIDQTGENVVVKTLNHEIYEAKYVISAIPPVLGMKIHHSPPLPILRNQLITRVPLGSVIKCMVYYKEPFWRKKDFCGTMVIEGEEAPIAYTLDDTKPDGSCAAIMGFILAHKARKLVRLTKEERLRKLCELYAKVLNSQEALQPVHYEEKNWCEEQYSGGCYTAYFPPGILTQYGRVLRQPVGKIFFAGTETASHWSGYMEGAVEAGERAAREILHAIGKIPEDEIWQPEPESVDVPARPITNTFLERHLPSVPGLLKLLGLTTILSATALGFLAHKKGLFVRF

Structure (SMILES): CCOc1cccc(NC(=O)c2ccc(N3CCCC3)c(C(F)(F)F)c2)c1
- inhibition [1]: 54%
- IC50 [2]: 4540 nM
- half-life [3]: 1.9 h
- Ki [4]: > 5000 nM
- inhibition [5]: 5%
- Ki [6]: 942 nM
- inhibition [7]: 88%
- inhibition [8]: 33%
- inhibition [9]: 6%
- inhibition at 10 µM [10]: 61%
- inhibition [11]: 43%
- clearance [12]: 87 mL/min/kg
- Kp [13]: 0.5
- inhibition [14]: 4%
- Ki [15]: 0.9 nM
- inhibition [16]: -2%
- inhibition [17]: 7%
- Activity [18]: -12%
- inhibition [19]: 16%
- inhibition [20]: 0%
- inhibition [21]: 80%
- inhibition [22]: -3%
- inhibition [23]: 13%
- clearance [24]: 109 µL/min/mg
- inhibition [25]: 6%
- inhibition [26]: 8%
- inhibition [27]: 4%
- inhibition at 10 µM [28]: 39%
- inhibition [29]: -5%
- inhibition [30]: -10%
- inhibition [31]: 57%
- bioavailability [32]: 74%
- Vd [33]: 3.7 L/kg
